ChEMBL document CHEMBL2069264, “Halogenated anthraquinones from the marine-derived fungus Aspergillus sp. SCSIO F063” (J Nat Prod, 2012)
The source made the active and inactive calls. The calls are words filed in the database; no cut-off is given here.

Experiments:
SF-268 = test: Cytotoxicity against human SF268 cells after 72 hrs BY SRB assay; type: functional, cell-based; conditions: SF-268, 72 h
Summary of the method: (§1)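 Cells seeded at 3 × 10^4 cells/mL (180 μL per well) and preincubated 24 h at 37 °C, 5% CO2. Compound added at various concentrations (20 μL), then 72 h further incubation. Fixed with 50% (w/v) TCA, stained 30 min with 0.4% SRB in 1% acetic acid, washed with 1% acetic acid. Dye dissolved in 10 mM Tris base, OD read at 570 nm. Cisplatin as positive control. Triplicate; IC50 by nonlinear curve fitting.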

MCF7 = test: Cytotoxicity against human MCF7 cells after 72 hrs BY SRB assay; type: functional, cell-based; conditions: MCF7, 72 h; summary of the method: as §1
NCI-H460 = test: Cytotoxicity against human NCI-H460 cells after 72 hrs BY SRB assay; type: functional, cell-based; conditions: NCI-H460, 72 h; summary of the method: as §1
Staphylococcus aureus = test: Antimicrobial activity against Staphylococcus aureus ATCC 29213 assessed as diameter of zone of growth inhibition at 10 ug/6 mm disc incubated for 12 hrs by disc diffusion assay; type: functional, organism-based
Summary of the method: (§2)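 Bacteria grown 10 h at 37 °C in LB broth as seed cultures, then mixed into LB agar to pour plates. Sterile 6 mm filter disks loaded with 5 μL test solution at 2 μg/μL in DMSO; ampicillin disks (5 μg/μL in DMSO) as positive control. Plates incubated 12 h at 37 °C, then diameter of the growth-inhibition zone around each disk recorded.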

Bacillus thuringiensis = test: Antimicrobial activity against Bacillus thuringiensis ATCC 39765 assessed as diameter of zone of growth inhibition at 10 ug/6 mm disc incubated for 12 hrs by disc diffusion assay; type: functional, organism-based; summary of the method: as §2
Bacillus subtilis = test: Antimicrobial activity against Bacillus subtilis ATCC 6633 assessed as diameter of zone of growth inhibition at 10 ug/6 mm disc incubated for 12 hrs by disc diffusion assay; type: functional, organism-based; summary of the method: as §2

Compound	IC50 (SF-268) [µM]	IC50 (MCF7) [µM]	IC50 (NCI-H460) [µM]	diameter of the inhibition zone (DIZ) (Staphylococcus aureus)	diameter of the inhibition zone (DIZ) (Bacillus thuringiensis)	diameter of the inhibition zone (DIZ) (Bacillus subtilis)
CCCC/C=C/c1c(O)cc2c(c1O)C(=O)c1c(cc(O)c(Cl)c1O)C2=O	> 50	> 50	> 50	inactive	inactive	inactive
CCCC/C=C/c1c(O)cc2c(c1O)C(=O)c1c(cc(OC)c(Cl)c1O)C2=O	> 50	24.4	> 50	inactive	inactive	inactive
CCCCC[C@H](O)c1c(O)cc2c(c1O)C(=O)c1c(O)cc(O)cc1C2=O	> 50	45.5	> 50	inactive	inactive	inactive
CCCCC[C@H](OC)c1c(O)cc2c(c1O)C(=O)c1c(O)cc(O)cc1C2=O	33.6	35.3	44.2	inactive	inactive	inactive
CCCCC[C@H](OCCCC)c1c(O)cc2c(c1O)C(=O)c1c(O)cc(O)cc1C2=O	47.2	40.5	> 50	inactive	inactive	inactive
CCCCC[C@H](OC)c1c(O)cc2c(c1O)C(=O)c1c(cc(OC)c(Cl)c1O)C2=O	> 50	> 50	> 50	inactive	inactive	inactive
CCCCC[C@H](OC)c1c(O)cc2c(c1O)C(=O)c1c(O)cc(OC)cc1C2=O	> 50	> 50	> 50	inactive	inactive	inactive
CCCCC[C@H](OC)c1c(O)cc2c(c1O)C(=O)c1c(cc(OC)c(Br)c1O)C2=O	> 50	> 50	> 50	inactive	inactive	inactive
CCCC/C=C/c1c(O)cc2c(c1O)C(=O)c1c(O)cc(O)cc1C2=O [AVERYTHRIN]	> 50	29.7	> 50	inactive	inactive	inactive
CCCCC[C@H](O)c1c(O)cc2c(c1O)C(=O)c1c(O)cc(OC)cc1C2=O	> 50	> 50	> 50	inactive	inactive	inactive
CCCCC[C@H](O)c1c(O)cc2c(c1O)C(=O)c1c(cc(OC)c(Br)c1O)C2=O	24.7	25.6	18.9	inactive	inactive	inactive
CCCCC[C@H](OCCCC)c1c(O)cc2c(c1O)C(=O)c1c(cc(O)c(Cl)c1O)C2=O	> 50	49.5	> 50	inactive	inactive	inactive
CCCCC[C@H](O)c1c(O)cc2c(c1O)C(=O)c1c(cc(O)c(Cl)c1O)C2=O	> 50	36.4	> 50	inactive	inactive	inactive
CCCCC[C@H](OC)c1c(O)cc2c(c1O)C(=O)c1c(cc(O)c(Cl)c1O)C2=O	34.1	26.1	37.2	inactive	inactive	inactive
CCCCC[C@H](O)c1c(O)cc2c(c1O)C(=O)c1c(cc(OC)c(Cl)c1O)C2=O	7.11	6.64	7.42	inactive	inactive	inactive
